Measured values published in ChEMBL document CHEMBL3616442, “Unconventional Knoevenagel-type indoles: Synthesis and cell-based studies for the identification of pro-apoptotic agents” (Eur J Med Chem, 2015).

Columns and labels:
Format in all cases: functional
[1] = Growth inhibition of human SF539 cells after 48 hrs by sulforhodamine B assay; conditions: SF-539, 48 h
T47D = assay: Growth inhibition of human T47D cells after 48 hrs by sulforhodamine B assay
HL-60(TB) = assay: Growth inhibition of human HL-60(TB) cells after 48 hrs by sulforhodamine B assay; conditions: HL-60, 48 h
Method in brief: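 NCI 60-cell-line screen, HL-60(TB) included. Compound given at five 10-fold dilutions from 10^-4 to 10^-8 M. Cells exposed for the last 48 h of a 72 h incubation. Growth or viability estimated by sulforhodamine B protein assay. GI50 is the concentration giving 50% growth inhibition. Values outside the tested range are reported as greater or less than the highest or lowest concentration.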

IGROV-1 = assay: Growth inhibition of human IGROV1 cells after 48 hrs by sulforhodamine B assay; conditions: IGROV-1, 48 h
Method in brief: (§1)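 NCI 60-cell-line screen. Compounds tested at five 10-fold dilutions from 10^-4 to 10^-8 M. Cells exposed for the last 48 h of a 72 h incubation, growth estimated by sulforhodamine B protein assay. GI50 is the concentration giving 50% growth inhibition. Values beyond the tested range are expressed as greater or lesser than the extreme concentration.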

MDA-MB-231 = assay: Growth inhibition of human MDA-MB-231 cells after 48 hrs by sulforhodamine B assay; conditions: MDA-MB-231, 48 h; method in brief: as §1
[2] = Growth inhibition of human COLO205 cells after 48 hrs by sulforhodamine B assay; conditions: COLO 205, 48 h; method in brief: as §1
[3] = Growth inhibition of human BT549 cells after 48 hrs by sulforhodamine B assay; conditions: BT-549, 48 h; method in brief: as §1
UACC-257 = assay: Growth inhibition of human UACC257 cells after 48 hrs by sulforhodamine B assay; conditions: UACC-257, 48 h
UACC-62 = assay: Growth inhibition of human UACC62 cells after 48 hrs by sulforhodamine B assay; conditions: UACC-62, 48 h
A549 = assay: Growth inhibition of human A549 cells after 48 hrs by sulforhodamine B assay; conditions: A549, 48 h; method in brief: as §1
ACHN = assay: Growth inhibition of human ACHN cells after 48 hrs by sulforhodamine B assay; method in brief: as §1
CAKI-1 = assay: Growth inhibition of human CAKI-1 cells after 48 hrs by sulforhodamine B assay; conditions: CAKI-1, 48 h; method in brief: as §1
Malme-3M = assay: Growth inhibition of human MALME-3M cells after 48 hrs by sulforhodamine B assay; method in brief: as §1
MDA-MB-435 = assay: Growth inhibition of human MDA-MB-435 cells after 48 hrs by sulforhodamine B assay; conditions: MDA-MB-435, 48 h; method in brief: as §1
NCI-H460 = assay: Growth inhibition of human NCI-H460 cells after 48 hrs by sulforhodamine B assay; conditions: NCI-H460, 48 h; method in brief: as §1
[4] = Growth inhibition of human NCI-ADR-RES cells after 48 hrs by sulforhodamine B assay; method in brief: as §1
SF-268 = assay: Growth inhibition of human SF268 cells after 48 hrs by sulforhodamine B assay; conditions: SF-268, 48 h
[5] = Growth inhibition of human SF295 cells after 48 hrs by sulforhodamine B assay; conditions: SF-295, 48 h
K562 = assay: Growth inhibition of human K562 cells after 48 hrs by sulforhodamine B assay; conditions: K562, 48 h; method in brief: as §1
786-0 = assay: Growth inhibition of human 786-0 cells after 48 hrs by sulforhodamine B assay; conditions: 786-0, 48 h; method in brief: as §1
SK-MEL-5 = assay: Growth inhibition of human SK-MEL-5 cells after 48 hrs by sulforhodamine B assay; conditions: SK-MEL-5, 48 h
HOP-62 = assay: Growth inhibition of human HOP62 cells after 48 hrs by sulforhodamine B assay; conditions: HOP-62, 48 h; method in brief: as §1
OVCAR-3 = assay: Growth inhibition of human OVCAR3 cells after 48 hrs by sulforhodamine B assay; conditions: OVCAR-3, 48 h; method in brief: as §1
TK-10 = assay: Growth inhibition of human TK10 cells after 48 hrs by sulforhodamine B assay; conditions: TK-10, 48 h
HCT-15 = assay: Growth inhibition of human HCT15 cells after 48 hrs by sulforhodamine B assay; conditions: HCT-15, 48 h; method in brief: as §1
U-251 = assay: Growth inhibition of human U251 cells after 48 hrs by sulforhodamine B assay; conditions: U-251, 48 h
UO-31 = assay: Growth inhibition of human UO31 cells after 48 hrs by sulforhodamine B assay; conditions: UO-31, 48 h
[6] = Growth inhibition of human MOLT4 cells after 48 hrs by sulforhodamine B assay; conditions: MOLT-4, 48 h; method in brief: as §1
SR = assay: Growth inhibition of human SR cells after 48 hrs by sulforhodamine B assay
OVCAR-8 = assay: Growth inhibition of human OVCAR8 cells after 48 hrs by sulforhodamine B assay; conditions: OVCAR-8, 48 h
NCI-H522 = assay: Growth inhibition of human NCI-H522 cells after 48 hrs by sulforhodamine B assay; conditions: NCI-H522, 48 h; method in brief: as §1
NCI-H23 = assay: Growth inhibition of human NCI-H23 cells after 48 hrs by sulforhodamine B assay; conditions: NCI-H23, 48 h; method in brief: as §1
MDA-MB-468 = assay: Growth inhibition of human MDA-MB-468 cells after 48 hrs by sulforhodamine B assay; conditions: MDA-MB-468, 48 h; method in brief: as §1
NCI-H322M = assay: Growth inhibition of human NCI-H322M cells after 48 hrs by sulforhodamine B assay; method in brief: as §1
OVCAR-5 = assay: Growth inhibition of human OVCAR5 cells after 48 hrs by sulforhodamine B assay; conditions: OVCAR-5, 48 h
M14 = assay: Growth inhibition of human M14 cells after 48 hrs by sulforhodamine B assay; conditions: M14, 48 h; method in brief: as §1
HT-29 = assay: Growth inhibition of human HT-29 cells after 48 hrs by sulforhodamine B assay; conditions: HT-29, 48 h; method in brief: as §1
SNB-19 = assay: Growth inhibition of human SNB19 cells after 48 hrs by sulforhodamine B assay; conditions: SNB-19, 48 h
SN12C = assay: Growth inhibition of human SN12C cells after 48 hrs by sulforhodamine B assay
[7] = Growth inhibition of human EKVX cells after 48 hrs by sulforhodamine B assay; method in brief: as §1
SW-620 = assay: Growth inhibition of human SW620 cells after 48 hrs by sulforhodamine B assay; conditions: SW-620, 48 h
CCRF-CEM = assay: Growth inhibition of human CCRF-CEM cells after 48 hrs by sulforhodamine B assay; method in brief: as §1
NCI-H226 = assay: Growth inhibition of human NCI-H226 cells after 48 hrs by sulforhodamine B assay; conditions: NCI-H226, 48 h; method in brief: as §1
PC-3 = assay: Growth inhibition of human PC3 cells after 48 hrs by sulforhodamine B assay; conditions: PC-3, 48 h
[8] = Growth inhibition of human HCC2998 cells after 48 hrs by sulforhodamine B assay; conditions: HCC 2998, 48 h; method in brief: as §1

## COc1ccc(-c2[nH]c3ccc(OC)cc3c2/C=C(\C#N)S(=O)(=O)c2ccccc2)cc1
[1]
  GI50: 510 nM
T47D
  GI50: 905 nM
HL-60(TB)
  GI50: 899 nM
IGROV-1
  GI50: 10600 nM
MDA-MB-231
  GI50: 1400 nM
[2]
  GI50: 396 nM
[3]
  GI50: 4800 nM
UACC-257
  GI50: 46100 nM
UACC-62
  GI50: 660 nM
A549
  GI50: 2800 nM
ACHN
  GI50: 1800 nM
CAKI-1
  GI50: 4200 nM
Malme-3M
  GI50: 3200 nM
MDA-MB-435
  GI50: 276 nM
NCI-H460
  GI50: 687 nM
[4]
  GI50: 494 nM
SF-268
  GI50: 1600 nM
[5]
  GI50: 760 nM
K562
  GI50: 508 nM
786-0
  GI50: 2100 nM
SK-MEL-5
  GI50: 319 nM
HOP-62
  GI50: 3100 nM
OVCAR-3
  GI50: 359 nM
TK-10
  GI50: 5000 nM
HCT-15
  GI50: 632 nM
U-251
  GI50: 563 nM
UO-31
  GI50: 3100 nM
[6]
  GI50: 765 nM
SR
  GI50: 305 nM
OVCAR-8
  GI50: 3100 nM
NCI-H522
  GI50: 1700 nM
NCI-H23
  GI50: 946 nM
MDA-MB-468
  GI50: 1300 nM
NCI-H322M
  GI50: 4300 nM
OVCAR-5
  GI50: 4600 nM
M14
  GI50: 500 nM
HT-29
  GI50: 435 nM
SNB-19
  GI50: 3200 nM
SN12C
  GI50: 2300 nM
[7]
  GI50: 3300 nM
SW-620
  GI50: 540 nM
CCRF-CEM
  GI50: 1300 nM
NCI-H226
  GI50: 3700 nM
PC-3
  GI50: 534 nM
[8]
  GI50: 2000 nM
